Bioassay records (PubChem BioAssay)
PHOSPHO1 block: PubChem AID 1565; recombinant PHOSPHO1, absorbance phosphatase assay; inhibition, % at 13.3 µM; 290,000 compounds, 1.1% hits; in the data active means inhibition above about 60%
Target sequence (Q8TCT1 whole entry, looked up): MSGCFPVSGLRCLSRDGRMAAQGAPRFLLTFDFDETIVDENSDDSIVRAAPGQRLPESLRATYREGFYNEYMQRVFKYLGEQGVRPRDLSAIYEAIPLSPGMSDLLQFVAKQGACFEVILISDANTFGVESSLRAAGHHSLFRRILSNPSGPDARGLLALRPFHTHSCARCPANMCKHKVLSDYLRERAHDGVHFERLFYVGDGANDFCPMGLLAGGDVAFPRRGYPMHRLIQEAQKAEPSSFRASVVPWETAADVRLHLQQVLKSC
RGS4 pot: RGS4 potentiators or activators, primary screen, cell-based, HEK293 M3R inducible RGS4, calcium flux | carbachol calcium flux Fluo4; stronger effect = lower value | B-score at 10 µM | 310,000 compounds, 0.92% hits;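 active means B-score of the integrated calcium signal more than 4 SD below the library mean, with starting fluorescence not abnormally high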;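 further: negative B-score means reduced calcium response which marks RGS4 activation or potentiation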
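Reagent: ECmax carbachol challenge; Test system: M3R-expressing HEK293 line, RGS4 induced by doxycycline; Schedule: overnight RGS4 induction, 30 min dye load 37 °C, 20 min compound RT; Detection: calcium dye Fluo4 fluorescence; Read-out: Agonist-evoked peak-minus-minimum fluorescence over baseline, integrated ratio, B score.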
RGS4 block: RGS4 inhibitors, primary screen, cell-based, HEK293 M3R inducible RGS4, calcium flux; Regulator of G-protein signaling 4 (Homo sapiens), P49798; Fluo-4 calcium flux; stronger effect = higher value; triggered by carbachol at its EC20; B-score at 10 µM; 310,000 compounds, 0.45% hits;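 active means B-score, a plate-corrected calcium signal, over three deviations above library mean, with baseline fluorescence within five deviations of library mean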;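 further: RGS4 expression induced by doxycycline in cells with stable M3 receptor; B-score is computed from the integrated fluorescence ratio over baseline after carbachol; higher B-score means a larger calcium signal and so more RGS4 inhibition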
MrgX1 antagonist: antagonists of human MrgX1 receptor, primary screen, HEK293 cells, Fluo-4 calcium flux; B-score at 10 µM; 310,000 compounds, 1.3% hits; Mas-related G-protein coupled receptor member X1 (Homo sapiens), Q96LB2; BAM8-22 antagonism; stronger effect = lower value; AID 588676, 2011;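 active means calcium-response B-score plate-corrected more than 3 library SD below zero, starting fluorescence within 5 deviations, no agonist response on first addition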;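 further: peak minus trough fluorescence over baseline after final BAM8-22 challenge near maximal dose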
Target sequence (Q96LB2 whole entry, looked up): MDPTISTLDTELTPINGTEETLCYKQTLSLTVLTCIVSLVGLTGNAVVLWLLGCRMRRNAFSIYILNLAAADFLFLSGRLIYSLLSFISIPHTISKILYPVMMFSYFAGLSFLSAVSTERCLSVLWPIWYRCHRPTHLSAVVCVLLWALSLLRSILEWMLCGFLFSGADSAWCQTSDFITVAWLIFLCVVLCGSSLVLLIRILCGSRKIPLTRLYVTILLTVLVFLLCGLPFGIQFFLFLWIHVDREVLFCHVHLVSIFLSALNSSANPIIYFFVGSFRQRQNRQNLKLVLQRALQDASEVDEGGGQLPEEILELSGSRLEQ
MrgX1 ag: agonists of human MrgX1 receptor, primary screen, HEK293 cells, Fluo-4 calcium flux | Mas-related G-protein coupled receptor member X1 (Homo sapiens), Q96LB2 | Fluo-4 calcium fluorescence, agonist mode; stronger effect = higher value | B-score at 10 µM | 310,000 compounds, 0.44% hits;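 active means calcium response B-score plate-corrected fluorescence ratio at least 3 library SD, with starting fluorescence B-score inside 5 SD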
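Material – MrgX1-expressing HEK293 cells · Input – 15,000 cells seeded per well · Dosing – compound as first of three additions · Times – overnight seeding, then 1 h dark dye loading · Measured by – kinetic Fluo-4 NW fluorescence of intracellular calcium · Read-out – B-scored fluorescence response ratio · Benchmarks – positive and negative control wells on each plate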
MrgX1 PAM: positive allosteric modulators of MrgX1, primary screen, HEK293 cells, Fluo-4 calcium flux | Mas-related G-protein coupled receptor member X1 (Homo sapiens), Q96LB2 | FDSS; stronger effect = higher value | B-score at 10 µM | 310,000 compounds, 0.63% hits;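 active means plate-corrected calcium response at least 3 library SD above typical, normal starting fluorescence, not activating the receptor alone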;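 further: compound read alongside a low EC10 to EC30 dose of BAM8-22 agonist; peak minus trough fluorescence over baseline measured at the second addition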
MrgX1 ag reconf: MrgX1 receptor agonists, duplicate retest, confirmation, HEK293 cells, Fluo-4 calcium flux | shares compounds with MrgX1 ag | Fluo-4 calcium fluorescence, FDSS | activation, % at 10 µM | 600 compounds, 78% hits;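 active means calcium signal rise, corrected for plate position, at least 3 library SD high, with starting brightness within 5 such deviations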
HEK293 Ca flux: nonspecific calcium signal in parental HEK293, confirmation, counter-screen for MrgX1 antagonist project, parental HEK293 cells, Fluo-4 calcium flux | shares compounds with MrgX1 antagonist | Fluo-4 calcium fluorescence, FDSS | fluorescence ratio F(max-min)/F0 at 10 µM | 4,000 compounds, 2% hits | AID 624111, 2012;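 active means duplicate-averaged calcium fluorescence ratio at least three times the standard deviation of buffer wells, a nonspecific response in parental cells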
HEK293 Ca counter: calcium response in parental HEK293 cells, primary screen, counter-screen for MrgX1 allosteric activator project, cell-based, Fluo-4 calcium flux, duplicate; AID 624114, 2012; 4,000 compounds, 0.4% hits; fluorescence ratio F(max-min)/F0 at 10 µM; shares compounds with MrgX1 antagonist; Fluo-4 fluorescence ratio; stronger effect = higher value;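 active means calcium fluorescence ratio, averaged over duplicates, at least 3 SD of the buffer-well ratio, meaning a nonspecific response in receptor-free cells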;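 further: untransfected parental HEK293 lacking MrgX1 used as counterscreen for MrgX1 allosteric activators; fluorescence change taken during the second addition on a kinetic imager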
HEK293 Ca cntr2: calcium response in parental HEK293 cells, primary screen, counter-screen for MrgX1 agonist project, cell-based, Fluo-4 calcium flux, duplicate, agonist mode; shares compounds with MrgX1 antagonist; 4,000 compounds, 8.7% hits; Fluo-4 calcium fluorescence (FDSS); stronger effect = higher value; fluorescence ratio F(max-min)/F0 at 10 µM;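 active means calcium fluorescence ratio at least three times the spread of buffer wells, meaning a non-specific response in parental cells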
An asterisk follows results filed as active. In the library only some 4.5% were active in any assay of this set; here they are far more common.

`CC(C)Cc1csc(NC(=O)c2ccc(Br)cc2)c1C(=O)O` gave PHOSPHO1 block -1, RGS4 pot inactive, RGS4 block inactive, MrgX1 antagonist inactive, MrgX1 ag 45*, MrgX1 PAM inactive, MrgX1 ag reconf inactive, HEK293 Ca flux inactive, HEK293 Ca counter inactive and HEK293 Ca cntr2 inactive.
For Cc1ccc(NS(=O)(=O)c2ccc(C(=O)N3CC(C)OC(C)C3)cc2)cc1 (stereo not drawn) the results were PHOSPHO1 block 25, RGS4 pot inactive, RGS4 block inactive, MrgX1 antagonist inactive, MrgX1 ag 29*, MrgX1 PAM inactive, MrgX1 ag reconf 151%*, HEK293 Ca flux inactive, HEK293 Ca counter inactive and HEK293 Ca cntr2 inactive.
`CSc1nnc(C)c(/C=C/Nc2ccc(Cl)cc2)n1` gave PHOSPHO1 block 12, RGS4 pot inactive, RGS4 block inactive, MrgX1 antagonist inactive, MrgX1 ag 45*, MrgX1 PAM inactive, MrgX1 ag reconf 248%*, HEK293 Ca flux 0.36*, HEK293 Ca counter inactive and HEK293 Ca cntr2 74*.
For COc1cccc(Nc2nc3ccccc3n3nnnc23)c1 the results were PHOSPHO1 block 15, RGS4 pot inactive, RGS4 block inactive, MrgX1 antagonist inactive, MrgX1 ag 31*, MrgX1 PAM inactive, MrgX1 ag reconf 125%*, HEK293 Ca flux inactive, HEK293 Ca counter inactive and HEK293 Ca cntr2 inactive.
Screening COc1ccc(NC(=O)NNS(=O)(=O)c2ccc(OC)c(OC)c2)c(OC)c1 returned PHOSPHO1 block 41, RGS4 pot inactive, RGS4 block inactive, MrgX1 antagonist inactive, MrgX1 ag inactive and MrgX1 PAM inactive.
Screening c1ccc2c(c1)nc(Nc1ccc3c(c1)OCO3)c1nnnn12 returned PHOSPHO1 block 45, RGS4 pot inactive, RGS4 block inactive, MrgX1 antagonist inactive, MrgX1 ag 30*, MrgX1 PAM inactive, MrgX1 ag reconf 207%*, HEK293 Ca flux inactive, HEK293 Ca counter inactive and HEK293 Ca cntr2 inactive.
`CCC(C)Sc1ccc([C@H]2N[C@@](C)(C(=O)OC)[C@H]3C(=O)N(CC)C(=O)[C@@H]23)cc1` (stereo partly drawn) gave RGS4 pot inactive, RGS4 block inactive, MrgX1 antagonist inactive, MrgX1 ag inactive and MrgX1 PAM inactive.
For CC(C)c1ccc(S(=O)(=O)/N=C2\C=C(NS(=O)(=O)c3ccccc3)C(=O)c3ccccc32)cc1 the results were PHOSPHO1 block 55, RGS4 pot -11*, RGS4 block inactive, MrgX1 antagonist inactive, MrgX1 ag 30*, MrgX1 PAM inactive, MrgX1 ag reconf inactive, HEK293 Ca flux inactive, HEK293 Ca counter inactive and HEK293 Ca cntr2 inactive.
`CN(C)c1ccc(P(=O)(OCc2ccccc2)C(O)c2ccccc2)cc1` (stereo not drawn) gave PHOSPHO1 block 1, RGS4 pot inactive, RGS4 block inactive, MrgX1 antagonist inactive, MrgX1 ag inactive and MrgX1 PAM inactive.
`COc1ccccc1/C=C1\SC(=S)N(CC(=O)NC2CCS(=O)(=O)C2)C1=O` (stereo not drawn) gave PHOSPHO1 block 38, RGS4 pot inactive, RGS4 block inactive, MrgX1 antagonist inactive, MrgX1 ag inactive and MrgX1 PAM inactive.
For O=C(O)C1CCC(NSc2ccccc2[N+](=O)[O-])CC1 (stereo not drawn) the results were PHOSPHO1 block 24, RGS4 pot inactive, RGS4 block inactive, MrgX1 antagonist inactive, MrgX1 ag inactive and MrgX1 PAM inactive.
`CCCCCN=C(N)N/N=C/c1c[nH]c2ccc(OC)cc12` gave RGS4 pot inactive, RGS4 block inactive, MrgX1 antagonist inactive, MrgX1 ag 75*, MrgX1 PAM inactive, MrgX1 ag reconf 488%*, HEK293 Ca flux inactive, HEK293 Ca counter inactive and HEK293 Ca cntr2 137*.
`CCC(C(=O)c1ccccc1)P(=O)(NN)c1ccccc1` (stereo not drawn) gave PHOSPHO1 block 20, RGS4 pot inactive, RGS4 block inactive, MrgX1 antagonist inactive, MrgX1 ag inactive and MrgX1 PAM inactive.
`COCCCN=CC1=C(O)CC(c2ccccc2)CC1=O` (stereo not drawn) gave PHOSPHO1 block 1, RGS4 pot inactive, RGS4 block inactive, MrgX1 antagonist inactive, MrgX1 ag inactive and MrgX1 PAM inactive.
For CCc1cc(=S)n2c([nH]c3ccccc32)c1C#N the results were PHOSPHO1 block 5, RGS4 pot inactive, RGS4 block inactive, MrgX1 antagonist inactive, MrgX1 ag 43*, MrgX1 PAM inactive, MrgX1 ag reconf 284%*, HEK293 Ca flux inactive, HEK293 Ca counter inactive and HEK293 Ca cntr2 93*.
COC(=O)c1cc2ccsc2n1Cc1ccccc1F was read as PHOSPHO1 block -16, RGS4 pot inactive, RGS4 block inactive, MrgX1 antagonist inactive, MrgX1 ag inactive and MrgX1 PAM inactive.
For Oc1ccc2ccccc2c1C=Nc1ccccc1-c1nc2ccccc2[nH]1 the results were PHOSPHO1 block 14, RGS4 pot inactive, RGS4 block inactive, MrgX1 antagonist inactive, MrgX1 ag inactive and MrgX1 PAM inactive.
Screening C/C(N)=C(/C#N)C(=O)CSc1nc2ccccc2c(=O)n1-c1ccccc1C returned PHOSPHO1 block 10, RGS4 pot inactive, RGS4 block inactive, MrgX1 antagonist inactive, MrgX1 ag inactive and MrgX1 PAM inactive.
`O=C(Nc1ccccc1F)Nc1cc(S(=O)(=O)N2CCOCC2)ccc1N1CCCC1` gave PHOSPHO1 block -15, RGS4 pot inactive, RGS4 block inactive, MrgX1 antagonist inactive, MrgX1 ag inactive and MrgX1 PAM inactive.
